Test results reported in ChEMBL document CHEMBL3632466, “Cembranoids from the Gum Resin of Boswellia carterii as Potential Antiulcerative Colitis Agents” (J Nat Prod, 2015).
One block for each molecule: values may come before it. Calls of active or inactive are those of the source. No cut-off for these calls is given here.

Key:
[1] = Cytotoxicity against rat IEC-6 cells assessed as cell survival at 10 uM after 72 hrs by MTT assay relative to control; assay type: cell-based; conditions: read-out: Survival
[2] = biological target: T1, X-box-binding protein 1 (Rattus norvegicus) (UniProt Q9R1S4); assay: Transactivation of XBP1 in rat IEC-6 cells at 10 uM after 48 hrs by dual luciferase reporter gene assay relative to con2; assay type: cell-based
T1 sequence (whole entry): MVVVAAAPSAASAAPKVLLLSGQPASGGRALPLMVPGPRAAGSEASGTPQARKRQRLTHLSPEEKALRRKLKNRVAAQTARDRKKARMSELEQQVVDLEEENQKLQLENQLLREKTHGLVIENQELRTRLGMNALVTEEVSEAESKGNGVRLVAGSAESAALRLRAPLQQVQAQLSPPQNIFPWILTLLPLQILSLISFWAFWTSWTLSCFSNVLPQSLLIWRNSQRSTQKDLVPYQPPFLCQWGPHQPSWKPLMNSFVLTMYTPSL
In short: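 XBP 1 transcriptional activation measured by dual luciferase reporter detection. Con 2 is the pGL3-basic vector control, and activation is expressed as a fold ratio against it. Con 1 serves as background contrast, and 8-oxodihydrocoptisine is the positive control. Compounds are tested at 10 μM.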

SMILES: CC(C)[C@@]12CC[C@@](C)(O1)[C@H](O)CC/C(C=O)=C/CC[C@@]1(C)O[C@@H]1C2
viability at 72 h, 10 µM [1]: 87%
fold change (FC) [2]: 1.6

SMILES: C/C1=C\CC[C@]2(C)O[C@H]2C[C@]2(C(C)C)CC[C@@](C)(O2)[C@H](O)CC1=O (relative stereo)
viability at 72 h, 10 µM [1]: 87%
Activity [2]: Active

SMILES: C/C1=C\[C@@H](O)C[C@@]2(C)O[C@@H]2C[C@]2(C(C)C)CC[C@@](C)(O2)[C@H](O)CC1
viability at 72 h, 10 µM [1]: 87%
Activity [2]: Active

SMILES: C/C1=C\C[C@]2(C(C)C)CC[C@@](C)(O2)[C@@H]2CC[C@@](C)(O2)[C@@H](O)CC1=O (relative stereo)
viability at 72 h, 10 µM [1]: 87%
Activity [2]: Active

SMILES: C/C1=C\CC[C@@]2(C)O[C@@H]2C[C@]2(C(C)C)CC[C@@](C)(O2)[C@H](O)CC1=O (relative stereo)
viability at 72 h, 10 µM [1]: 87%
fold change (FC) [2]: 1.5

SMILES: C/C1=C\[C@@H](O)C[C@@]2(C)O[C@@H]2C[C@]2(C(C)C)CC[C@@](C)(O2)[C@H](O)CC1=O
viability at 72 h, 10 µM [1]: 87%
fold change (FC) [2]: 2.5

fold change (FC) [2]: 2.2
SMILES: O=c1c2c3c(ccc2cc2n1CCc1cc4c(cc1-2)OCO4)OCO3

SMILES: C/C1=C/C[C@@H](O)[C@@]2(C)CC[C@@](C(C)C)(C[C@@H](O)[C@]3(C)CC[C@H]1O3)O2
viability at 72 h, 10 µM [1]: 87%
fold change (FC) [2]: 1.5

SMILES: C/C1=C\CC[C@@]2(C)O[C@@H]2C[C@]2(C(C)C)CC[C@@](C)(O2)[C@H](O)CC1
viability at 72 h, 10 µM [1]: 87%
Activity [2]: Active

SMILES: CC(C)[C@@]12CC[C@@](C)(O1)[C@@H]1CC[C@@](C)(O1)[C@@H](O)C[C@@H]1O[C@@]1(C)[C@H](O)C2
viability at 72 h, 10 µM [1]: 87%
Activity [2]: Active
